Values after ≈ are worked out from the molar mass of the structure shown.
Legend:
Plasmodium falciparum [1] = assay: Antiplasmodial activity against late stage (IV/V) Plasmodium falciparum NF54 gametocytes at 5 uM incubated for 48 hrs under hypoxia condition by luciferase reporter gene assay relative to control; assay type: functional
Plasmodium falciparum [2] = assay: Antiplasmodial activity against multidrug-sensitive asexual blood stage Plasmodium falciparum NF54 strain assessed as reduction in parasite growth after 72 hrs by NBT reagent based LDH assay; assay type: functional, organism-based; settings: NF54, 72 h
Plasmodium berghei = assay: Antiplasmodial activity against luciferase-expressing Plasmodium berghei sporozoites liver stage infected in human HepG2 cells expressing GFP-CD81 fusion protein incubated for 48 hrs by luciferase reporter gene based bioluminescence assay; assay type: functional, organism-based; settings: HepG2, 48 h
Summary of the method: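 Liver-stage activity was measured in vitro with rodent P. berghei sporozoites. Values are the mean of 3 technical replicates from the luciferase assay; individual values varied less than 2×.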

Plasmodium falciparum [3] = assay: Antiplasmodial activity against multidrug-resistant asexual blood stage Plasmodium falciparum K1 strain assessed as reduction in parasite growth after 72 hrs by NBT reagent based LDH assay; assay type: functional, organism-based; settings: K1, 72 h
Summary of the method: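 Asexual blood-stage K1 (multidrug-resistant) parasites were read out by the parasite lactate dehydrogenase (pLDH) assay. […] Most individual values varied less than 2× (maximum 3×).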

Plasmodium falciparum [4] = assay: Antiplasmodial activity against early stage (I to III) Plasmodium falciparum NF54 gametocytes incubated for 48 hrs under hypoxia condition by luciferase reporter gene assay; assay type: functional, organism-based; settings: NF54, 48 h
[5] = Aqueous solubility of compound in phosphate buffer saline at pH 6.5 incubated for 20 hrs under shaking condition by shake-flask method based HPLC-DAD analysis; assay type: physicochemical; settings: phosphate buffered saline
Summary of the method: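 Equilibrium aqueous solubility was measured at pH 6.5 using a miniaturized shake-flask method.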

[6] = Selectivity index, ratio of CC50 for cytotoxicity against CHO cells assessed as reduction in cell viability to IC50 for antiplasmodial activity against multidrug-sensitive Plasmodium falciparum NF54 assessed as reduction in parasite growth; assay type: toxicity, cell-based; settings: hamster, read-out: Ratio CC50/IC50
CHO = assay: Cytotoxicity against CHO cells assessed as reduction in cell viability by MTT assay; assay type: cell-based, Cricetulus griseus; settings: chinese hamster
Summary of the method: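 Cytotoxicity was measured in Chinese hamster ovary (CHO) cells and reported as CC50. The selectivity index is CC50 divided by NF54 IC50.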

[7] = Apparent intrinsic clearance in mouse liver microsomes at 0.1 uM in presence of NADPH by LC-MS/MS analysis; assay type: ADME, Microsome
Summary of the method: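 Compound was incubated with mouse liver microsomes for 30 min. Apparent intrinsic clearance (CL_int,app) is reported in μL/min/mg.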

[8] = Terminal half life in Balb/C mouse at 20 mg/kg, po by LC-MS/MS analysis; assay type: ADME, organism-based; settings: in vivo, read-out: beta t1/2 (converted)
Summary of the method: (§1)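 Healthy Balb/c mice were given the compound i.v. or orally. Parameters come from non-compartmental analysis: AUC from 0 h to t_last, blood clearance, volume at steady state, terminal half-life, Tmax. Oral bioavailability F is derived from the i.v. and p.o. data.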

[9] = Clearance in Balb/C mouse blood at 2 mg/kg, iv by LC-MS/MS analysis; assay type: ADME, organism-based; settings: whole blood
Summary of the method: (§2)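 Healthy Balb/c mice dosed i.v. or orally. Parameters come from non-compartmental analysis of compound concentration over time. […] Clearance is blood clearance (CL_b).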

[10] = Cmax in Balb/C mouse at 2 mg/kg, iv by LC-MS/MS analysis; assay type: ADME, organism-based; design: route intravenous, dose 2 mg/kg; settings: in vivo; summary of the method: as §2
[11] = Volume of distribution at steady state in Balb/C mouse at 2 mg/kg, iv by LC-MS/MS analysis; assay type: ADME, organism-based; settings: in vivo, read-out: Vdss; summary of the method: as §1
[12] = AUC (0 to t) in Balb/C mouse at 20 mg/kg, po by LC-MS/MS analysis; assay type: ADME, organism-based; design: dose 20 mg/kg; settings: in vivo; summary of the method: as §2
[13] = Ratio of unbound average drug concentration in Balb/c mouse at 20 mg/kg, po measured at 24 hrs to IC50 for antiplasmodial activity against multidrug-sensitive Plasmodium falciparum NF54 asexual blood stage assessed as reduction in parasite growth after 72 hrs by LDH assay; assay type: organism-based; settings: in vivo
[14] = AUC (0 to t) in Balb/C mouse at 2 mg/kg, iv by LC-MS/MS analysis; assay type: ADME, organism-based; design: dose 2 mg/kg; settings: in vivo; summary of the method: as §2
[15] = Cmax in Balb/C mouse at 20 mg/kg, po by LC-MS/MS analysis; assay type: ADME, organism-based; design: route oral, dose 20 mg/kg; settings: in vivo; summary of the method: as §2
[16] = target: Voltage-gated inwardly rectifying potassium channel KCNH2 (Homo sapiens, UniProt Q12809); assay: Inhibition of human ERG by patch clamp method
Sequence of Voltage-gated inwardly rectifying potassium channel KCNH2 (Q12809 whole entry): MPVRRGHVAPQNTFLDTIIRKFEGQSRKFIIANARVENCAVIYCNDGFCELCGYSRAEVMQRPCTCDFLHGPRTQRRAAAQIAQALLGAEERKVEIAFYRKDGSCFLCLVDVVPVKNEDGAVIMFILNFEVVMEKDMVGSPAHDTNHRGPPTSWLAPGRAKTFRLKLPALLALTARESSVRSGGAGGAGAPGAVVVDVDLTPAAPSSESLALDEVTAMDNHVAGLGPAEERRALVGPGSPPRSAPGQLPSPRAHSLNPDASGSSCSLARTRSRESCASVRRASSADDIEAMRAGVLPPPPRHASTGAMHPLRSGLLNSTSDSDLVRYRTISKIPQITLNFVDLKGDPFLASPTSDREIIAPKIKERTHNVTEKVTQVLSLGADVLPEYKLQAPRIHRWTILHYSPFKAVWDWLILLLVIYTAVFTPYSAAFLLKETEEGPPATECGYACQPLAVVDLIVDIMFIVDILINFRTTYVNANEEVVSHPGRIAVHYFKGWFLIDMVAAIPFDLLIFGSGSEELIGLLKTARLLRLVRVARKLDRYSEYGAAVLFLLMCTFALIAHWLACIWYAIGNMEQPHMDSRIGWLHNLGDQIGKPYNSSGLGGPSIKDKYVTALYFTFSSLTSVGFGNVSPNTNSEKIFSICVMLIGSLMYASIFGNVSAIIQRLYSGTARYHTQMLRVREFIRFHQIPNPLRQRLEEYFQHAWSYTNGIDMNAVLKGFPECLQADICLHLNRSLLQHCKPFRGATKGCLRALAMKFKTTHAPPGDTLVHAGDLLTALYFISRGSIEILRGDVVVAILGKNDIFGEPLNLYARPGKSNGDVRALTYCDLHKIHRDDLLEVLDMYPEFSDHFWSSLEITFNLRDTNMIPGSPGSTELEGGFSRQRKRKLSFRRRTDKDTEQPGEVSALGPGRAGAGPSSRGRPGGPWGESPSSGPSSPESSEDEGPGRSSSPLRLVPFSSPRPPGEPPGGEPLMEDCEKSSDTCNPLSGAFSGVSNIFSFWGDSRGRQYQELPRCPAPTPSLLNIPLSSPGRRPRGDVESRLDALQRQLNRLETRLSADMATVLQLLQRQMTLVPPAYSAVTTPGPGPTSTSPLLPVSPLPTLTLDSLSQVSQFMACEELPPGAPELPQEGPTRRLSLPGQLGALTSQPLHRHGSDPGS

[17] = Oral bioavailability in Balb/C mouse at 20 mg/kg by LC-MS/MS analysis; assay type: ADME, organism-based; settings: in vivo; summary of the method: as §1
[18] = Terminal half life in Balb/C mouse at 2 mg/kg, iv by LC-MS/MS analysis; assay type: ADME, organism-based; settings: in vivo, read-out: beta t1/2 (converted); summary of the method: as §1
[19] = Tmax in Balb/C mouse at 20 mg/kg, po by LC-MS/MS analysis; assay type: ADME, organism-based; settings: in vivo; summary of the method: as §1
Hemozoin = assay: Inhibition of beta-hematin formation assessed as reduction in hemozoin formation incubated for 5 hrs by NP40 detergent-mediated assay
Summary of the method: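 Synthetic hemozoin (β-hematin) formation is driven by the detergent Nonidet P-40. Pyridine is then added to detect unreacted hematin. IC50 is derived from this read-out.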

[20] = AUC (0 to t) in Balb/C mouse at 5 mg/kg, po by LC-MS/MS analysis; assay type: ADME, organism-based; design: dose 5 mg/kg; settings: in vivo; summary of the method: as §2
[21] = Ratio of unbound average drug concentration in Balb/c mouse at 5 mg/kg, po measured at 24 hrs to IC50 for antiplasmodial activity against multidrug-sensitive Plasmodium falciparum NF54 asexual blood stage assessed as reduction in parasite growth after 72 hrs by LDH assay; assay type: organism-based; settings: in vivo
[22] = Oral bioavailability in Balb/C mouse at 5 mg/kg by LC-MS/MS analysis; assay type: ADME, organism-based; settings: in vivo; summary of the method: as §1
[23] = Terminal half life in Balb/C mouse at 5 mg/kg, po by LC-MS/MS analysis; assay type: ADME, organism-based; settings: in vivo, read-out: beta t1/2 (converted); summary of the method: as §1
[24] = Tmax in Balb/C mouse at 5 mg/kg, po by LC-MS/MS analysis; assay type: ADME, organism-based; settings: in vivo; summary of the method: as §1
[25] = Cmax in Balb/C mouse at 5 mg/kg, po by LC-MS/MS analysis; assay type: ADME, organism-based; design: route oral, dose 5 mg/kg; settings: in vivo; summary of the method: as §2
[26] = AUC in Balb/c mouse administered orally; assay type: ADME; settings: in vivo, po; summary of the method: as §2
[27] = Dissociation constant, pKa of compound; assay type: physicochemical
[28] = Ratio of unbound average drug concentration in Balb/c mouse at 10 mg/kg, po measured at 24 hrs to IC50 for antiplasmodial activity against multidrug-sensitive Plasmodium falciparum NF54 asexual blood stage assessed as reduction in parasite growth after 72 hrs by LDH assay; assay type: organism-based; settings: in vivo
[29] = Oral bioavailability in Balb/C mouse at 10 mg/kg by LC-MS/MS analysis; assay type: ADME, organism-based; settings: in vivo; summary of the method: as §1
[30] = Cmax in Balb/C mouse at 10 mg/kg, po by LC-MS/MS analysis; assay type: ADME, organism-based; design: route oral, dose 10 mg/kg; settings: in vivo; summary of the method: as §2
[31] = AUC (0 to t) in Balb/C mouse at 10 mg/kg, po by LC-MS/MS analysis; assay type: ADME, organism-based; design: dose 10 mg/kg; settings: in vivo; summary of the method: as §2
[32] = Terminal half life in Balb/C mouse at 10 mg/kg, po by LC-MS/MS analysis; assay type: ADME, organism-based; settings: in vivo, read-out: beta t1/2 (converted); summary of the method: as §1
[33] = Tmax in Balb/C mouse at 10 mg/kg, po by LC-MS/MS analysis; assay type: ADME, organism-based; settings: in vivo; summary of the method: as §1

Row | Compound | IC50 (Plasmodium falciparum [2]) [nM] | IC50 (Plasmodium falciparum [3]) [nM] | solubility thermodynamic at 20 h [5] [µM] | CC50 (CHO) [nM] | clearance [9] [mL/min/kg] | Cmax [10] [nM] | Vd [11] [L/kg] | AUCt [14] [µM·h] | half-life [18] [h] | also measured
1 | Fc1ccc(-c2nc3c(N4CCCN(CC5CC5)CC4)nccc3[nH]2)cc1F | 20 | 77 | 200 (≈ 76.7 µg/mL) | – | – | – | – | – | – | inhibition at 5 µM (Plasmodium falciparum [1]): 48%; IC50 (Plasmodium berghei): 17000 nM; IC50 (Plasmodium falciparum [4]): 5300 nM; selectivity ratio [6]: 850
2 | CN1CCC(N2CCN(c3nccc4[nH]c(-c5ccc(F)c(F)c5)nc34)CC(F)(F)C2)CC1 | 59 | 160 | 180 (≈ 83.2 µg/mL) | 33000 | – | – | – | – | – | CLH [7]: 33 µL/min/mg
3 | CN1CCN(C2CCN(c3nccc4[nH]c(-c5cc(F)cc(F)c5)nc34)CC2)CC1 | 50 | 170 | 200 (≈ 82.5 µg/mL) | 30000 | 34.8 | 300 | 30 | 1.95 | 12.6 | half-life [8]: 9.8 h; AUCt [12]: 11.8 µM·h; Ratio [13]: 2.5; Cmax [15]: 1500 nM; IC50 [16]: > 30000 nM; bioavailability [17]: 61%; Tmax [19]: 1.5 h
4 | CN1CCN(CC2CCN(c3nncc4[nH]c(-c5cc(F)cc(F)c5)nc34)CC2)CC1 | 580 | 2900 | 190 (≈ 81.2 µg/mL) | – | – | – | – | – | – | IC50 (Hemozoin): 25000 nM
5 | CN1CCN(c2nccc3nc(-c4ccc(F)c(F)c4)[nH]c23)CC1 | 240 | 500 | 130 (≈ 42.8 µg/mL) | – | 27.3 | 1000 | 9 | 3.58 | 5.9 | AUCt [20]: 3.25 µM·h; Ratio [21]: 0.1; bioavailability [22]: 36%; half-life [23]: 5.4 h; Tmax [24]: 0.7 h; Cmax [25]: 1100 nM
6 | Cc1cc2[nH]c(-c3cc(F)cc(F)c3)nc2c(N2CCC(CN3CCN(C)CC3)CC2)n1 | 12 | 21 | 200 (≈ 88.1 µg/mL) | 1900 | – | – | – | – | – | IC50 (Hemozoin): 15000 nM; IC50 [16]: > 30000 nM; selectivity ratio [6]: 160
7 | CS(=O)(=O)c1ccc(-c2cnc(N)c(-c3ccc(C(F)(F)F)nc3)c2)cc1 [MMV-048] | – | – | – | – | – | – | – | – | – | AUC [26]: 465 µM·h
8 | Fc1cc(F)cc(-c2nc3c(N4CCC(N5CCOCC5)CC4)nccc3[nH]2)c1 | – | – | – | – | – | – | – | – | – | pKa [27]: 7.4
9 | CN1CCN(CC2CCN(c3cncc4[nH]c(-c5cc(F)cc(F)c5)nc34)CC2)CC1 | 130 | 330 | 125 (≈ 53.3 µg/mL) | 46000 | 71.8 | 100 | 51 | 0.967 | 6.9 | Ratio [28]: 0.3; bioavailability [29]: 73%; Cmax [30]: 400 nM; AUCt [31]: 3.57 µM·h; half-life [32]: 4.9 h; Tmax [33]: 3.5 h

Source: ChEMBL document CHEMBL4699593, “Identification of 2,4-Disubstituted Imidazopyridines as Hemozoin Formation Inhibitors with Fast-Killing Kinetics and In Vivo Efficacy in the Plasmodium falciparum NSG Mouse Model” (J Med Chem, 2020)
